Screening data from PubChem BioAssay.
PMI act = activators of human PMI, primary screen, biochemical, fluorescence intensity, near-Km mannose 6-phosphate; purified human PMI, coupled resazurin fluorescence, 20 min; hits give high values; 1 = vehicle control, 0 substrate-free wells; AID 1214, 2008; actives 0.005% (n = 190,000); Mannose-6-phosphate isomerase (Homo sapiens), P34949; activation factor at 20 µM;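 active means activation factor of 2 or more at 20 µM, relative to plate controls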
Target sequence (P34949 whole entry, looked up): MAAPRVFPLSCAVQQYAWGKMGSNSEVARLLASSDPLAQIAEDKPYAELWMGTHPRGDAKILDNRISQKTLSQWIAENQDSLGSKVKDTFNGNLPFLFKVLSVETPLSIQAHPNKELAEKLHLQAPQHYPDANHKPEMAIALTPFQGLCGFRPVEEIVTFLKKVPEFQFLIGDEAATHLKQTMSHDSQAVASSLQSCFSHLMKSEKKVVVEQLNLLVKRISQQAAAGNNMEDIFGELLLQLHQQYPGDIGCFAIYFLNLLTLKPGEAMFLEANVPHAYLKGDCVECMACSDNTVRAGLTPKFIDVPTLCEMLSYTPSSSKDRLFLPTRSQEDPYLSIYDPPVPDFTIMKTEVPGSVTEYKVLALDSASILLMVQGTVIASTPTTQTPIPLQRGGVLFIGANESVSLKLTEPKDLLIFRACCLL
m-calpain inh = inhibitors of pig calpain II, primary screen, biochemical, fluorogenic peptide substrate, 1536-well; actives 0.37% (n = 220,000); AID 1236, 2008; inhibition, % at 16 µM; purified calpain II, 30 min;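 active means inhibition above about 50%, limit read from the data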
Rad51 HR inh = human RAD51 strand exchange inhibitors, primary screen, biochemical, fluorescence; inhibition, % at 10 µM; hRad51 DNA strand exchange, fluorescence dequenching; actives 0.085% (n = 200,000); AID 1385, 2008; DNA repair protein RAD51 homolog 1 (Homo sapiens), Q06609;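 active means inhibition above 40% at the single screening dose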;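 further: 0% = DMSO control wells and 100% = blanks with heterologous ssDNA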
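material = hRad51 filaments on single-stranded DNA | timing = filaments 15 min 37 °C, then compound 30 min | signal = FRET fluorescence dequenching, excitation 485 nm, emission 520 nm | benchmarks = control wells and blank wells on each plate | evaluation = percent inhibition relative to plate controls and blanks | compound = 10 µM final, single point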
WT yeast gro inh = growth inhibition of WT strain, primary screen, mitochondrial fusion inhibitor project, WT and mutant strains, chemical genetic. inhibition, % at 10 µM. mitochondrial fusion phenotypic screen. actives 2.1% (n = 190,000). AID 1362, 2008; in the data active means inhibition above about 58%; tested in S. cerevisiae
L major viab = Leishmania major promastigote growth inhibition, primary screen; AID 1063, 2008; actives 9% (n = 200,000); inhibition, % at 10 µM; Leishmania major promastigotes, resazurin fluorescence viability; in the data active means inhibition above about 50%;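 further: promastigotes grown with compound for 44 hours at 28 °C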
PMI act hi M6P = human PMI activators, high substrate, primary screen, biochemical, fluorescence intensity, near-saturating mannose 6-phosphate | coupled PMI enzyme assay, resazurin fluorescence, 20 min; hits give high values; 1 = untreated enzyme, 0 = substrate-free blank | activation factor at 20 µM | actives 0.34% (n = 190,000) | AID 1216, 2008;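 active means activation factor of 2 or more at 20 µM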
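Test system: Human PMI in coupled enzyme assay | Input: 15 ng/mL PMI | Medium: HEPES-buffered pH 7.4 with magnesium and detergent | Compound: One concentration, 20 µM, in 1% DMSO | Incubation: Enzyme reaction with compound 20 min at room temperature | Detection: Diaphorase-driven resazurin-to-resorufin fluorescence, excitation 544, emission 590 nm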
* = called active by the depositor; i = inactive; x = no result shown. Compounds with a hit are over-represented: about 9.8% of the library has one in this group of screens.

SMILES | PMI act | m-calpain inh | Rad51 HR inh | WT yeast gro inh | L major viab | PMI act hi M6P
CC(C)(C)Nc1nc(SCc2ccccc2)nc(N2CCOCC2)n1 | 0.8 | -29.9 | 1.9 | 65.9* | 30.4 | 0.8
O=[N+]([O-])c1cccc(CNC2CCCCCC2)c1 | 1 | -3.0 | x | 8.4 | 86.2* | 1
Cc1ccc2nc(N/C(N)=N/S(=O)(=O)c3ccc([N+](=O)[O-])cc3)nc(C)c2c1 | 0.9 | -65.3 | 2.6 | 3.1 | 98.7* | 1
COc1ccc2cc3cc(C(=O)NCc4ccco4)oc3nc2c1 | 1 | -417.1 | -5.0 | -7.2 | 59.8* | 1
O=[N+]([O-])c1ccc(/C=N/NC(=S)Nc2ccccc2F)o1 | 1 | 13.8 | -10.1 | 23.5 | 25.1 | 1
COc1cccc(C2=CC(c3cc(OC)ccc3OC)n3nnnc3N2)c1 (stereo not drawn) | 0.9 | 21.6 | x | 22.3 | 92.0* | 0.9
COc1ccc(-c2csc(NC(=O)CCS(=O)(=O)c3ccccc3)n2)c(OC)c1 | x | -70.2 | x | x | x | x
Fc1ccccc1N1CCN(C(c2ccncc2)c2nnnn2C2CCCC2)CC1 (stereo not drawn) | 0.9 | 3.1 | -1.5 | -3.7 | 41.0 | 1
COc1ccc(N2C(=S)NC(C)(C)CC2(C)c2ccc(OC(C)=O)cc2OC(C)=O)cc1 (stereo not drawn) | 1 | 7.2 | 2.0 | -10.0 | 2.1 | 1
O=[N+]([O-])c1nn(-c2ccc3c(c2)OCCO3)n(O)c1=NCc1ccc(F)cc1 | 0.8 | 23.4 | -6.1 | 7.3 | 96.9* | 0.9
CC(=O)N1CCN(c2ccc(S(=O)(=O)N3CCCCC3)cn2)CC1 | 1.3 | 3.9 | -3.5 | -3.9 | -0.2 | 1.2
CCc1ccc(OCC(=O)N/N=C(\C)c2ccc(OC(F)F)cc2)cc1 | 0.9 | 10.4 | 5.3 | 13.0 | 69.1* | 0.9
COc1cc(C(C[N+](=O)[O-])c2c(N)n(C)c(=O)n(C)c2=O)ccc1O (stereo not drawn) | 0.9 | -15.8 | 1.5 | -2.4 | 72.7* | 0.6
CC(CNS(=O)(=O)c1ccccc1)(c1ccccc1)N1CCCCC1 (stereo not drawn) | x | -9.9 | 6.2 | x | x | x
COc1ccc(CCNC(=O)Cn2c(=O)[nH]c3ccsc3c2=O)cc1OC | 1.1 | 7.9 | 0.0 | -15.1 | -11.6 | 1
Cc1cccc(C)c1NC(=S)NCCSc1ccc(Cl)cc1 | 1 | 36.4 | -4.4 | 80.5* | 37.1 | 1
CCC(NC(=O)C1CCC1)c1ccccc1 (stereo not drawn) | 1 | -10.8 | 4.1 | -1.3 | 1.3 | 1
CCCCCCn1c(COc2ccccc2F)nnc1SCC(=O)N1c2ccccc2NC(=O)C1(C)C | 0.9 | 18.8 | -1.1 | -11.7 | 55.1* | 0.9
CC1CCN(CCOc2cc(Cl)ccc2Cl)CC1 | 0.9 | -23.1 | 5.9 | 18.1 | 84.8* | 0.9
COc1ccc(-c2csc(NNC3=NCCCCC3)n2)cc1 | 0.6 | 1.7 | 22.1 | 16.8 | 2.3 | 0.7
CC(CN1CCCC1)C(=O)NN (stereo not drawn) | 1.1 | 15.0 | -10.4 | 8.9 | -5.1 | 1
Cc1nc(COc2ccccc2Cl)sc1-c1ccnc(N)n1 | x | -33.5 | x | x | x | x
CCS(=O)(=O)NCC(c1cccnc1)N1CCN(c2ccccc2F)CC1 (stereo not drawn) | 1 | 7.8 | 3.6 | 15.6 | 78.5* | 1
COc1ccc2c(c1)C(=NO)c1cc(OC)ccc1-2 | 0.9 | 0.6 | -4.9 | -4.2 | -3.1 | 0.9
COCc1cccc(N2C(=O)CC(C3C=C(C)C4C(=O)N(c5cccc(COC)c5)C(=O)C4C3)C2=O)c1 (stereo not drawn) | 1.1 | -3.2 | 5.1 | 9.3 | -3.4 | 1.1
SMILES | PMI act | m-calpain inh | Rad51 HR inh | WT yeast gro inh | L major viab | PMI act hi M6P
CC1/C(=N/O)CC(c2ccccc2)N(C)C1c1ccccc1 (stereo not drawn) | 0.9 | -9.2 | 3.7 | 98.5* | 7.1 | 0.9
CCOC(=O)C(=CN=C(N)Nc1nc2ccccc2o1)C(=O)OCC | 0.9 | -12.9 | 14.9 | -2.5 | 56.0* | 0.9
Cc1cc(NC(=O)CCC(=O)N(Cc2cccs2)C(C(=O)NC2CCCC2)c2ccccc2)no1 (stereo not drawn) | 1 | 30.7 | 1.0 | 16.4 | 94.4* | 1
C=CCn1c(N)c(C(=O)OCCC)c2nc3ccccc3nc21 | 0.9 | i | -1.9 | 7.7 | 99.6* | 0.8
Cc1onc(-c2ccccc2)c1C(=O)N1CCN(Cc2ccc3c(c2)OCO3)CC1 | x | -14.9 | 18.6 | -13.1 | -4.3 | x
Cn1c(=O)c2cn3c(c2n(C)c1=O)C(c1ccccc1)CC(c1ccccc1)=N3 (stereo not drawn) | 1.5 | -33.5 | -4.8 | 3.1 | -8.9 | 2*
CC(=O)Cc1nsc(Nc2ccc(Cl)cc2)n1 | 1.1 | -22.6 | -8.2 | 8.8 | -3.9 | 1.1
CC(=O)NCc1ccc(C(=O)CCl)cc1 | 1.3 | 3.8 | 5.5 | -2.2 | 93.3* | 1.1
Cc1cccc(OCCCC(=O)O)c1 | 0.9 | -12.9 | 0.7 | -5.9 | -4.5 | 0.9
CCOc1ccc(N2C(=O)CC(N3CCN(c4ccc(C(=O)c5ccncc5)cc4)CC3)C2=O)cc1 (stereo not drawn) | x | x | 2.2 | x | 76.5* | x
CN(CCCNC(=O)CSc1cc(=O)n(C)c2ccc(Cl)cc12)Cc1ccccc1 | 0.9 | -36.0 | 6.3 | -0.6 | 57.8* | 0.9
Cc1cc(/C=N/NC(=O)c2ccccc2F)c(C)n1-c1ccccc1 | 1.1 | 30.6 | 17.2 | -6.8 | 1.6 | 1
CCN1CCN(c2ccc(NC(=O)c3ccccc3F)cc2Cl)CC1 | 1.1 | 17.1 | -2.5 | -8.0 | 74.8* | 1.1
CCc1ccccc1NC(=O)/C(C#N)=C/c1ccc(Sc2ccccc2)o1 | 1 | 14.8 | -4.9 | 36.6 | 92.9* | 1
CCN(C(=O)CSc1nc2nc(C)cc(C)n2n1)C1CCS(=O)(=O)C1 (stereo not drawn) | 1.1 | -20.8 | 6.3 | -10.0 | -5.4 | 0.9
CCc1ccccc1OCCCOc1ccc(OC)cc1 | 0.8 | 8.4 | 7.4 | 6.6 | -1.9 | 0.9
COc1ccc(S(=O)(=O)Nc2ccc(F)c(F)c2)cc1Cl | 0.8 | 20.3 | 2.9 | 8.1 | 5.9 | 0.9
COc1ccc(C(C(=O)NC2CCCCC2)N(C(=O)c2sc(C)nc2C)c2ccc(C(C)=O)cc2)cc1 (stereo not drawn) | 1.1 | -191.9 | -2.5 | 23.9 | -4.5 | 1
C/C(=N\NC1=NCCN1)c1ccc(Cl)cc1 | x | 21.1 | -1.8 | x | x | x
